Experimental data of several laboratories.
Lines come from different studies, so protocols differ.
Observed: cell growth or viability

Compound | cell line | method | time | IC50
C=C(F)C(=O)N1CCN(c2nc(OC[C@@H]3CCCN3C)nc3c2CCN(c2cccc4cccc(Cl)c24)C3)C[C@@H]1CC#N | NCI-H1792 | ATP luminescence |  | 674 nM
COc1cc2ncnc(Nc3ccc4c(c3)/C(=C/c3ccccc3)C(=O)N4)c2cc1OC | H22 | MTT |  | > 50000 nM
Nc1ccc(/C=C/C(=O)N2CCc3c(oc4c(-c5ccc(F)cc5)cc(-c5ccc(C(=O)N6CCOCC6)nn5)cc34)C2)cn1 | U2OS | CCK-8 | 72 h | 730 nM
COc1cc2c3c(n(CCCN4CCOCC4)c(=O)c2cc1OC)-c1nc2c(cc1C3=O)OCO2 | L-363 | MTS | 72 h | 342 nM
Nc1ccc(/C=C/C(=O)N2CCc3c(oc4c(-c5ccc(F)cc5)cc(-c5ncc(C(=O)N6CCC(F)(F)CC6)cn5)cc34)C2)cn1 | U2OS | CCK-8 | 72 h | 5740 nM
Cc1nc(Nc2ccc3c(c2)/C(=C/c2ccccc2)C(=O)N3C)c2ccccc2n1 | H22 | MTT |  | 5340 nM
Nc1ccc(/C=C/C(=O)N2CCc3c(oc4c(-c5ccc(F)cc5)cc(-c5cnc(C(=O)N6CCC(F)(F)CC6)nc5)cc34)C2)cn1 | U2OS | CCK-8 | 72 h | 950 nM
CCN1[C@@H](C(=O)NC23CCC(C(=O)O)(CC2)CC3)[C@H](c2cccc(Cl)c2F)[C@]2(C(=O)Nc3cc(Cl)ccc32)C12CCCCC2 | U2OS | resazurin | 72 h | > 1000 nM
Nc1ccc(/C=C/C(=O)N2CCc3c(oc4c(-c5ccc(F)cc5)cc(-c5ccc(C(=O)N6CCC(F)(F)CC6)cc5F)cc34)C2)cn1 | U2OS | CCK-8 | 72 h | > 10000 nM
Cc1nc(Nc2ccc3c(c2)/C(=C/c2ccccc2C)C(=O)N3C)c2ccccc2n1 | H22 | MTT |  | 4780 nM
CCNCCCn1c2c(c3cc(OC)c(OC)cc3c1=O)C(=O)c1cc3c(nc1-2)OCO3 | L-363 | MTS | 72 h | 96 nM
COc1cc2ncnc(N(C)c3ccc4c(c3)/C(=C/c3ccccc3)C(=O)N4C)c2cc1OC (mixture of isomers) | H22 | MTT |  | 4960 nM
COc1cc2c3c(n(CCCNC(C)C)c(=O)c2cc1OC)-c1nc2c(cc1C3=O)OCO2 | L-363 | MTS | 72 h | 126 nM
O=c1c(C=NNC(=S)Nc2ccccc2)coc2ccccc12 | HeLa | MTT | 24 h | > 100000 nM
Cc1noc2c1-c1ccccc1C(c1ccc(Cl)cc1)=N[C@H]2CC(N)=O | NB-4 | ATP luminescence | 72 h | 760 nM
